Test results published in ChEMBL document CHEMBL2057119, “Small molecules that protect against β-amyloid-induced cytotoxicity by inhibiting aggregation of β-amyloid” (Bioorg Med Chem, 2012).
pIC50: −log10 of the molar value. The source made the active and inactive calls.

Legend:
[1] = target: T1, Amyloid-beta precursor protein (Homo sapiens, UniProt P05067); test: Inhibition of amyloid beta (1 to 42) fibril formation at 10 uM after 1 hr by ThT spectrofluorometric analysis
How it was run: (§1)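 ThT diluted to 5 µM in 50 mM glycine buffer was then added. After 10 s of shaking, fluorescence was read at excitation 450 nm and emission 480 nm, as a measure of fibril formation.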

[2] = Cytotoxicity against mouse HT22 cells assessed as viability at 10 uM after 18 hrs by MTT assay; format: cell-based, HT-22; conditions: read-out: Activity
How it was run: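 HT22 murine hippocampal cells were grown in DMEM with 10% FBS at 37 °C, 5% CO2, and plated at 5×10^3 cells/well. They were switched to plain DMEM and serum-starved for 1 h before exposure to compound at 10 µM for 18 h. MTT solution (5 mg/mL) was added for 4 h at 37 °C. Cells were solubilized in 50% DMF/10% SDS (pH 4.7) for 18 h, absorbance was read at 570/630 nm, and % cytotoxicity was calculated.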

[3] = target: T1, Amyloid-beta precursor protein; test: Inhibition of amyloid beta (25 to 35)-induced cell death in mouse HT22 cells at 10 uM after 18 hrs by MTT assay; format: cell-based; conditions: HT-22, values are per cent of control
How it was run: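 HT22 cells were plated at 5×10^3 cells/well, serum-starved in plain DMEM for 1 h, and pretreated with compound for 1 h. Aβ(25–35) was prepared as a 10 mM DMSO stock, diluted 10-fold in PBS, and aggregated for 1 h at room temperature. It was then added at a final 25 µM, and cells were incubated for 18 h. Viability was measured by MTT (4 h), then solubilization in DMF/SDS and absorbance at 570/630 nm.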

Mus musculus [4] = test: Antialzheimer activity in ICR mouse assessed as reduction in amyloid beta (1 to 42)-induced spontaneous memory loss at 100 mg/kg, po measured after 2 days by Y-maze test; format: functional; design: scale not given: the % may be the effect or the level left
How it was run: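 Aβ(1–42) at 10 nM in PBS (from a 250 µM DMSO stock) was aggregated at 37 °C for 6 days, then injected ICV (50 µL, 2.4 mm depth at bregma) into male ICR mice. Compound was given at 100 mg/kg po once daily, and the Y-maze test was on day 2. Each mouse explored a three-arm maze freely for 8 min. An entry counted when all four limbs were in an arm; spontaneous alternation was scored as three consecutive different-arm entries. n = 10, mean ± SEM.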

Mus musculus [5] = test: Antialzheimer activity in ICR mouse assessed as reduction in amyloid beta (1 to 42)-induced spontaneous memory loss at 100 mg/kg, po measured after 2 days by object recognition task relative to control; format: functional; design: scale not given: the % may be the effect or the level left
How it was run: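 Male ICR mice received ICV pre-aggregated Aβ(1–42) at 10 nM (50 µL, 2.4 mm depth at bregma), then compound at 100 mg/kg po once daily. Object recognition ran on days 2–3. Exploration was counted as the nose directed at an object within 2 cm and/or touching it, and objects were cleaned to avoid olfactory cues. Preference index = exploration time for new object / total exploration time. n = 10, mean ± SEM.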

[6] = target: T1, Amyloid-beta precursor protein; test: Inhibition of amyloid beta (1 to 42) fibril formation after 1 hr by ThT spectrofluorometric analysis; how it was run: as §1
[7] = target: T1, Amyloid-beta precursor protein; test: Inhibition of amyloid beta (1 to 42) aggregation at 2 uM after 2 hrs by SDS-PAGE and PICUP technique
How it was run: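 Aβ(1–42) was monomerized in HFIP (0.5 mM), dried, and redissolved in DMSO. It was incubated at 25 µM final in PBS (pH 7.3) with compound at 2 µM final for 2 h at 37 °C. Samples were photo-cross-linked (PICUP) with ammonium persulfate and Ru(bpy)3Cl2 using three 1 s irradiations, quenched, and boiled. Products were resolved on a 10–20% tris-tricine gel and silver-stained.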

Mus musculus [8] = test: Antialzheimer activity in ICR mouse assessed as increase in amyloid beta (1 to 42)-induced step-through latency at 100 mg/kg, po measured after 3 days by passive avoidance test; format: functional
How it was run: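 Male ICR mice got 50 µL of pre-aggregated Aβ(1–42) by ICV injection at 2.4 mm depth at bregma. The peptide was a 250 µM DMSO stock diluted in PBS to 10 nM and aggregated at 37 °C for 4 days. Oral compound was given at 100 mg/kg once daily, with testing on days 3–4. Training used a 0.25 mA, 3 s shock; step-through latency into the dark compartment was measured 24 h later. n = 10, mean ± SEM, t-test.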

Mus musculus [9] = test: Antialzheimer activity in amyloid beta (1 to 42)-challenged ICR mouse assessed as decrease in escape latency at 100 mg/kg, po measured after 7 days by water maze test; format: functional, organism-based; design: dose 100 mg/kg
How it was run: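 Male ICR mice were injected ICV with 50 µL of pre-aggregated Aβ(1–42) at 10 nM. Compound was then supplied for 7 days in pellet feed, each pellet containing 3 mg. Water maze training ran on days 3–7, and escape latency was recorded across training sessions. n = 10, mean ± SEM.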

[10] = target: T1, Amyloid-beta precursor protein; test: Viability of cells treated with amyloid beta (25 to 35) in mouse HT22 cells at 25 uM after 18 hrs by MTT assay; conditions: HT-22
Mus musculus [11] = test: Antialzheimer activity in po dosed ICR mouse assessed as reduction in amyloid beta (1 to 42)-induced spontaneous memory loss measured after 2 days by Y-maze test; format: functional, organism-based
How it was run: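 Male ICR mice were injected ICV with 50 µL of Aβ(1–42) (10 nM, aggregated at 37 °C for 6 days). Various oral doses in the 50–200 mg/kg range followed, once daily. On day 2, each mouse moved freely in a three-arm Y-maze for 8 min. An arm entry required all four limbs inside, and spontaneous alternation was derived from the entry sequence. n = 10, mean ± SEM, t-test.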

Mus musculus [12] = test: Antialzheimer activity in po dosed ICR mouse assessed as reduction in amyloid beta (1 to 42)-induced spontaneous memory loss measured after 2 days by object recognition task relative to control; format: functional, organism-based
How it was run: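 ICV pre-aggregated Aβ(1–42) (10 nM, 50 µL) was given to male ICR mice, followed by once-daily oral doses in the 50–200 mg/kg series. The object recognition task ran on days 2–3. Exploration was defined as nose within 2 cm of and/or touching an object. Preference index = new-object exploration time / total exploration time. n = 10, mean ± SEM, t-test.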

Mus musculus [13] = test: Antialzheimer activity in po dosed ICR mouse assessed as increase in amyloid beta (1 to 42)-induced step-through latency measured after 3 days by passive avoidance test; format: functional, organism-based
How it was run: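 Male ICR mice received 50 µL of 10 nM Aβ(1–42) ICV at 2.4 mm depth at bregma, after pre-aggregation at 37 °C for 4 days. Oral doses were varied over 50–200 mg/kg, given once daily. Passive avoidance ran on days 3–4 with a 0.25 mA, 3 s training shock. Step-through latency to enter the dark compartment was recorded 24 h after training. n = 10, mean ± SEM, t-test.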

T1 sequence (P05067 whole entry): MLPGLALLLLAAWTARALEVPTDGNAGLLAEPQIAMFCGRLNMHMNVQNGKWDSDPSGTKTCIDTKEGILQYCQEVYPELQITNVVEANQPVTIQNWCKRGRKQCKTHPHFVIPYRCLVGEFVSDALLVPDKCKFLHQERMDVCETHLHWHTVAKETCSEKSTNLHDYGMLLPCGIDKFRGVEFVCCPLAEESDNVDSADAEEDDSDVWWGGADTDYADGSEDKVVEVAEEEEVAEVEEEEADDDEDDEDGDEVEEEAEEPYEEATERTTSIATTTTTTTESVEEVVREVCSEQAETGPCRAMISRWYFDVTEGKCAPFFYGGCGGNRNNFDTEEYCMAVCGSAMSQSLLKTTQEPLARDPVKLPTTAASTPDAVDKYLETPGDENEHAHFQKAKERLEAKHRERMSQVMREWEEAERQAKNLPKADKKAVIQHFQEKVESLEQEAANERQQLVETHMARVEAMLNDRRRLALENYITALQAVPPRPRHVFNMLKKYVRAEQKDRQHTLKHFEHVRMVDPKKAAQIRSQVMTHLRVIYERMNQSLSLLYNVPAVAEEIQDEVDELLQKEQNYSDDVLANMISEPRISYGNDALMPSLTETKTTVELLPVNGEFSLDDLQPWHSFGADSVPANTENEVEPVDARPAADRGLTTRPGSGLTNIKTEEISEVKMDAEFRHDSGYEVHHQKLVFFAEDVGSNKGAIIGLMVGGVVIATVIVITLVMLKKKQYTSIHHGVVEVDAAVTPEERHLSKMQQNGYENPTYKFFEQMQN

Molecule | inhibition [1] | viability at 18 h, 10 µM [2] | also measured
C(=C\c1cc(/C=C/c2ccccc2)ncn1)/c1ccccc1 | 47.4% |  | 
Oc1cccc(/C=C/c2cc(/C=C/c3cccc(O)c3)ncn2)c1 | 14.1% | 142% | 
Oc1cccc(/C=C/c2cccc(/C=C/c3cccc(O)c3)c2)c1 |  | 47% | 
CSc1nc(/C=C/c2ccc(O)c(N(C)C)c2)cc(/C=C/c2ccc(O)c(N(C)C)c2)n1 | 78.6% | 77.3% | 
COc1nc(/C=C/c2cccc(O)c2)cc(/C=C/c2cccc(O)c2)n1 |  | 45.9% | 
CSc1nc(/C=C/c2ccc(O)cc2)cc(/C=C/c2ccc(O)cc2)n1 | 67.4% | 65.3% | 
H-GSNKGAIIGLC-OH |  |  | viability [10]: 56%
COc1nc(/C=C/c2ccc(N(C)C)c(O)c2)cc(/C=C/c2ccc(N(C)C)c(O)c2)n1 | 90.4% | 101% | viability, % of control [3]: 67.4%; pIC50 [6]: 6.10
CSc1nc(/C=C/c2cccc(O)c2)cc(/C=C/c2cccc(O)c2)n1 |  | 43.7% | 
Oc1ccc(/C=C/c2cc(/C=C/c3ccc(O)cc3)ncn2)cc1 | 64.3% | 104% | 
CSc1nc(/C=C/c2ccc(N(C)C)c(O)c2)cc(/C=C/c2ccc(N(C)C)c(O)c2)n1 | 88.8% | 85.3% | pIC50 [6]: 5.96
CN(C)c1ccc(/C=C/c2cc(/C=C/c3ccc(N(C)C)c(O)c3)ncn2)cc1O | 93.7% | 133% | viability, % of control [3]: 76.6%; Activity (Mus musculus [4]): 67%; Activity (Mus musculus [5]): 7%; pIC50 [6]: 5.47; inhibition [7]: Active; Time (Mus musculus [8]): 118 s; Activity (Mus musculus [9]): Active
C(=C\c1cccc(/C=C/c2ccccc2)c1)/c1ccccc1 | 19.8% |  | 
COc1nc(/C=C/c2ccccc2)cc(/C=C/c2ccccc2)n1 | 18.8% |  | 
COc1nc(/C=C/c2ccc(O)cc2)cc(/C=C/c2ccc(O)cc2)n1 | 67.4% | 101% | 
CN(C)c1cc(/C=C/c2cc(/C=C/c3ccc(O)c(N(C)C)c3)ncn2)ccc1O | 83.5% | 146% | viability, % of control [3]: 85.3%; Activity (Mus musculus [4]): 67%; Activity (Mus musculus [5]): inactive; pIC50 [6]: 5.43; inhibition [7]: Active; Time (Mus musculus [8]): 118 s; Activity (Mus musculus [9]): Active
CSc1nc(/C=C/c2ccccc2)cc(/C=C/c2ccccc2)n1 | 11.6% |  | 

The next lines start with results.

inhibition [1] | Molecule | viability at 18 h, 10 µM [2] | also measured
56% | CN(C)c1ccc(/C=C/c2cccc(/C=C/c3ccc(N(C)C)c(O)c3)c2)cc1O | 101% | 
74.1% | COc1nc(/C=C/c2ccc(O)c(N(C)C)c2)cc(/C=C/c2ccc(O)c(N(C)C)c2)n1 | 96.6% | viability, % of control [3]: 59%
7.1% | Oc1cccc(/C=C/c2cc(O)cc(/C=C/c3cccc(O)c3)c2)c1 | 59.2% | 
58.4% | Oc1ccc(/C=C/c2cccc(/C=C/c3ccc(O)cc3)c2)cc1 | 102% | 
79.3% | COc1cc(/C=C/c2cc(/C=C/c3ccc(O)c(OC)c3)ncn2)ccc1O | 216% | viability, % of control [3]: 103%; Activity (Mus musculus [4]): 67%; Activity (Mus musculus [5]): 13%; pIC50 [6]: 5.49; inhibition [7]: Active; Time (Mus musculus [8]): 118 s; Activity (Mus musculus [9]): Active
80.7% | Oc1ccc(/C=C/c2cc(O)cc(/C=C/c3ccc(O)cc3)c2)cc1 | 37.4% | pIC50 [6]: 5.80
63.9% | CN(C)c1cc(/C=C/c2cccc(/C=C/c3ccc(O)c(N(C)C)c3)c2)ccc1O | 95.7% | 
19.8% | Oc1cc(/C=C/c2ccccc2)cc(/C=C/c2ccccc2)c1 |  | 
67.9% | COc1ccc(/C=C/c2cccc(/C=C/c3ccc(OC)c(O)c3)c2)cc1O | 69.5% | 
74.2% | CN(C)c1cc(/C=C/c2cc(O)cc(/C=C/c3ccc(O)c(N(C)C)c3)c2)ccc1O | 66% | 
71.5% | COc1cc(/C=C/c2cccc(/C=C/c3ccc(O)c(OC)c3)c2)ccc1O | 74.8% | 
84.5% | COc1ccc(/C=C/c2cc(O)cc(/C=C/c3ccc(OC)c(O)c3)c2)cc1O | 73.5% | pIC50 [6]: 5.80
68% | COc1nc(/C=C/c2ccc(O)c(OC)c2)cc(/C=C/c2ccc(O)c(OC)c2)n1 | 75.2% | 
80.9% | COc1ccc(/C=C/c2cc(/C=C/c3ccc(OC)c(O)c3)ncn2)cc1O | 136% | Activity (Mus musculus [11]): Dose-dependent effect; viability, % of control [3]: 91.8%; Activity (Mus musculus [4]): 72%; Activity (Mus musculus [5]): 7%; pIC50 [6]: 5.68; inhibition [7]: Active; Time (Mus musculus [8]): 144 s; Activity (Mus musculus [12]): Dose-dependent effect; Activity (Mus musculus [9]): Active; Activity (Mus musculus [13]): Dose-dependent effect
83.3% | CN(C)c1ccc(/C=C/c2cc(O)cc(/C=C/c3ccc(N(C)C)c(O)c3)c2)cc1O | 64.4% | pIC50 [6]: 5.48
75.2% | COc1ccc(/C=C/c2cc(/C=C/c3ccc(OC)c(O)c3)nc(SC)n2)cc1O | 78.8% | 
55% | COc1nc(/C=C/c2ccc(OC)c(O)c2)cc(/C=C/c2ccc(OC)c(O)c2)n1 | 98.4% | 
67.6% | COc1cc(/C=C/c2cc(/C=C/c3ccc(O)c(OC)c3)nc(SC)n2)ccc1O | 79% | 
79% | COc1cc(/C=C/c2cc(O)cc(/C=C/c3ccc(O)c(OC)c3)c2)ccc1O | 80.9% | 
